Here are results for eleven compounds from ChEMBL document CHEMBL4406921, “Discovery of Axelopran (TD-1211): A Peripherally Restricted μ-Opioid Receptor Antagonist” (ACS Med Chem Lett, 2019).

Data set [1] can be described thus: Half life in dog liver microsomes at 3 uM. The format is ADME, Canis lupus familiaris, Microsome. In general terms: Microsomes from liver hold many membrane-bound enzymes, among them those of drug oxidation.
Data set [2] in a line: Half life in human liver microsomes at 3 uM. Format: ADME, Microsome.
Data set [3] can be described thus: Half life in rat liver microsomes at 3 uM. The format is ADME, Microsome.
Data set [4] deals with T1, Mu-type opioid receptor (Homo sapiens, UniProt P35372). Kind of data set: Antagonist activity at human recombinant mu opioid receptor expressed in CHO-K1 cell membranes assessed as intrinsic activity at 10 pM to 20 uM incubated for 30 mins in presence of Eu-GTP by DELFIA GTP binding assay relative to DAMGO.
Data set [5] concerns the target T1, Mu-type opioid receptor. Kind of data set: Displacement of [3H]-DPN from recombinant human mu opioid receptor expressed in CHO-K1 cell membranes by radioligand binding assay. The essentials: (§1)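 Membranes from CHO-K1 cells stably transfected with human recombinant μ or δ receptor, or guinea pig κ receptor; competition with [3H]-DPN radioligand; affinity reported as pKi.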
A general note: Loss of bound radioactivity is the signal in a displacement assay; it reports binding, not function.

For data set [6], the target named is Delta-type opioid receptor (Homo sapiens, UniProt P41143). Kind of data set: Displacement of [3H]-DPN from recombinant human delta opioid receptor expressed in CHO-K1 cell membranes by radioligand binding assay. The essentials: as §1
Data set [7] deals with Kappa-type opioid receptor (Cavia porcellus, UniProt P41144). In words: Displacement of [3H]-DPN from guinea pig kappa opioid receptor expressed in CHO-K1 cell membranes by radioligand binding assay. The essentials: as §1
Data set [8] in a line: Permeability coefficient, Kp in human Caco2 cells. The format is ADME, cell-based. As to conditions: Caco-2, read-out: Kp. A general note: Passage across Caco-2 layers is used to estimate intestinal permeability.

Chain of Delta-type opioid receptor (P41143 whole entry): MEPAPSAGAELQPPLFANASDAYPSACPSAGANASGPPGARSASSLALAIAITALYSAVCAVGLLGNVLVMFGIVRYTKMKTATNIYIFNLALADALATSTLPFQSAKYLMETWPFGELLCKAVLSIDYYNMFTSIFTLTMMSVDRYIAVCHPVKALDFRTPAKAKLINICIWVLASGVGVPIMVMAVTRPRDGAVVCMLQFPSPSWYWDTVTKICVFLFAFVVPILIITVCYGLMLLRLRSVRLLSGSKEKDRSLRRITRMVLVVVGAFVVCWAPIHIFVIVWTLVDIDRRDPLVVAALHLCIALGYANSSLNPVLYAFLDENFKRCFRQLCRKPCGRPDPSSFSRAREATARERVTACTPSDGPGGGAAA
T1 sequence (P35372 whole entry): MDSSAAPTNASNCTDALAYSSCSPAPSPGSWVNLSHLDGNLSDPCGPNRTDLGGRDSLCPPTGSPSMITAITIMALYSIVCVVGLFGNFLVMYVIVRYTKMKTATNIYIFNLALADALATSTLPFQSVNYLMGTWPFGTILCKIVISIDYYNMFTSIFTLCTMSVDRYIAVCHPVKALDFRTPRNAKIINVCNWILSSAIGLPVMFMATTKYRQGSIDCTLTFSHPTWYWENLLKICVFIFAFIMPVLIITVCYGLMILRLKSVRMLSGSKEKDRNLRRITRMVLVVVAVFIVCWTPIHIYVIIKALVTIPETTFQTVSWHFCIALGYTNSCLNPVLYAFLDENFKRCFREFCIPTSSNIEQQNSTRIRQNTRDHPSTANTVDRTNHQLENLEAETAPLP
Chain of Kappa-type opioid receptor (P41144 whole entry): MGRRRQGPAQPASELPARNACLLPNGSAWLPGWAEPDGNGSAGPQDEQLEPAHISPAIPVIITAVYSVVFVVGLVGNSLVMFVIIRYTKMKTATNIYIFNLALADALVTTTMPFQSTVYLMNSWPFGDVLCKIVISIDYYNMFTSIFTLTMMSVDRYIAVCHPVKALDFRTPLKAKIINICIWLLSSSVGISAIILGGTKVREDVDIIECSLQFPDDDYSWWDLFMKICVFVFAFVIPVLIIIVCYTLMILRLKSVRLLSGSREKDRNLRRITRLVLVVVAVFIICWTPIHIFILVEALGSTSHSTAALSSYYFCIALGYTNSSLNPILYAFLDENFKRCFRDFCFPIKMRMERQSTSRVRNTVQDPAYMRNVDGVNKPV

With `CCC(CC)CN(CCCCCN1[C@@H]2CC[C@H]1C[C@@H](c1cccc(C(N)=O)c1)C2)C(=O)CO`, the half-life – broadly, the time in which the quantity being followed falls by half – at 3 µM in data set [1] was 19 min; in data set [2], 12 min; in data set [3] it was 28 min. The Intrinsic activity in data set [4] was found to be 1%. The Ki (in general, the dissociation constant of the complex between target and ligand, obtained from inhibition or displacement) in data set [5] was 0.631 nM; in data set [6] it was 20 nM.
For the compound `CCC(CC)CN(CCCCCCN1[C@@H]2CC[C@H]1C[C@@H](c1cccc(C(N)=O)c1)C2)C(=O)CO`, the values for the half-life at 3 µM in data set [1], in data set [2] and in data set [3] were 9 min, 9 min and 26 min, respectively. For the same compound, the Intrinsic activity in data set [4] is -2%. Also, the Ki in data set [5] was 1 nM; in data set [6], 25.1 nM.
As for `CC(C)(C)C(=O)N(CCN1[C@@H]2CC[C@H]1C[C@@H](c1cccc(C(N)=O)c1)C2)CC1CCCCC1`, the figures for the Ki in data set [7], in data set [5] and in data set [6] were 0.158 nM, 0.126 nM and 2 nM, respectively. Further, the half-life at 3 µM in data set [1] came out at 2 min; in data set [2], 9 min; in data set [3] it was 12 min. In addition, in data set [4], the Intrinsic activity amounted to 3%.
Take `CC(=O)N(CCN1[C@@H]2CC[C@H]1C[C@@H](c1cccc(C(N)=O)c1)C2)CC1CCCCC1`: the values for the Ki in data set [7], in data set [5] and in data set [6] were 0.126 nM, 0.1 nM and 1.58 nM, respectively. Also, the half-life at 3 µM in data set [1] stood at 16 min; in data set [2], 63 min; in data set [3], 74 min. Moreover, the Intrinsic activity in data set [4] is -1%.
Take `COC(=O)N(CCN1[C@@H]2CC[C@H]1C[C@@H](c1cccc(C(N)=O)c1)C2)CC1CCCCC1`: the Ki was 0.2 nM in data set [7], 0.126 nM in data set [5] and 2.51 nM in data set [6]. Further, the half-life at 3 µM in data set [1] amounted to 2 min; in data set [2] it was 7 min; in data set [3], 2 min. In data set [4], the Intrinsic activity turned out to be 7%.
In the case of `CN(C)S(=O)(=O)N(CCN1[C@@H]2CC[C@H]1C[C@@H](c1cccc(C(N)=O)c1)C2)CC1CCCCC1`, the Ki in data set [7] was 0.2 nM; in data set [5], 0.2 nM; in data set [6], 2 nM. Besides, the half-life at 3 µM in data set [1] is 5 min; in data set [2], 9 min; in data set [3], 8 min. Besides, in data set [4], the Intrinsic activity amounted to 0%.
In the case of `CS(=O)(=O)N(CCN1[C@@H]2CC[C@H]1C[C@@H](c1cccc(C(N)=O)c1)C2)CC1CCCCC1`, the Ki was 0.794 nM in data set [7], 0.251 nM in data set [5] and 7.94 nM in data set [6]. The half-life at 3 µM in data set [1] is 2 min; in data set [2], 19 min; in data set [3] it was 13 min. The Intrinsic activity in data set [4] is 1%.
For `CCC(CC)CN(CCCCN1[C@@H]2CC[C@H]1C[C@@H](c1cccc(C(N)=O)c1)C2)C(=O)CO`, the half-life at 3 µM in data set [1] stood at 90 min; in data set [2], 21 min; in data set [3], 90 min. The Intrinsic activity in data set [4] was -1%. Further, the Ki in data set [5] was 0.631 nM; in data set [6], 20 nM.
As for `NC(=O)c1cccc([C@H]2C[C@H]3CC[C@@H](C2)N3CCN(CC2CCCCC2)C(=O)c2ccco2)c1`, the Ki in data set [7] was 0.1 nM; in data set [5] it was 0.1 nM; in data set [6], 1.26 nM. Moreover, the half-life at 3 µM in data set [1] was 2 min; in data set [2], 17 min; in data set [3], 10 min. For the same compound, the Intrinsic activity in data set [4] was 1%.
`C[C@H]1CN(CCC(=O)O)CC[C@@]1(C)c1cccc(O)c1`: the half-life at 3 µM in data set [3] is more than 90 min. Besides, in data set [4], the Intrinsic activity is 4%. The Ki in data set [5] was 631 nM; in data set [6], 3160 nM. Further, the Papp in data set [8] is less than 1 ×10⁻⁶ cm/s.
Turning to `C[C@H]1CN(CCCc2ccccc2)CC[C@@]1(C)c1cccc(O)c1`, the Ki in data set [7] was 0.794 nM; in data set [5], 0.1 nM; in data set [6], 1.26 nM. In data set [3], the half-life at 3 µM was determined as 6 min. The Intrinsic activity in data set [4] was -21%.
